# Compounds with a hit are over-represented: about 1.2% of the library has one in this group of screens.
# SR-BI DiI inh = mouse SR-BI HDL lipid transfer inhibition; Q61009; ldlA[mSR-BI] CHO cells, DiI-HDL uptake fluorescence, 3 h; inhibition, % at 12.5 µM; actives 0.96% (n = 320,000); AID 488896;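 active means mean replicate inhibition of at least 70% and a set share of replicates each scoring 70 or more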;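 further: 0% = median of neutral control wells and 100% = median of positive control wells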
# Target sequence (Q61009 whole entry, looked up): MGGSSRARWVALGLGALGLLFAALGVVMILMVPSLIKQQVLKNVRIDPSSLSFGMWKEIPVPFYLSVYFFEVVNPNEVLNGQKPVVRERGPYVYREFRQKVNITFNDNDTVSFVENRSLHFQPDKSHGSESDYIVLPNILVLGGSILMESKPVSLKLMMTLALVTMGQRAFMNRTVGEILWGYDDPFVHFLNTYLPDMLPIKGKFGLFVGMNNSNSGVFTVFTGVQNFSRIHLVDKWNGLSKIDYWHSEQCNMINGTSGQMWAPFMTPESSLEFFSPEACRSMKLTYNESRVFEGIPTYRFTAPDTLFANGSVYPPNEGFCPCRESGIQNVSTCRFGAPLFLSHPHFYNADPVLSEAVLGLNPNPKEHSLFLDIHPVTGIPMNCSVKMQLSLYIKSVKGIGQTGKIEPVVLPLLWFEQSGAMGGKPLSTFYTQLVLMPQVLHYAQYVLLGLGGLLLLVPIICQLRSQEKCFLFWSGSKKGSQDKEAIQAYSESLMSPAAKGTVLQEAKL
# CaV13 ICDI inh = Disruptors of the CACNA1D IQ motif to Ca2+-dependent inactivation inhibitor domain association, primary screening, Förster resonance energy transfer in intact living …; AID 743397; HEK cells, CFP/YFP FRET ICDI-IQ, plate reader, 10 min; percent FRET-ratio fall versus neutral wells; inhibition, % at 12.3 µM; actives 0.098% (n = 340,000);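 active means mean replicate inhibition of at least 30% and at least 1% of replicates passing that level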;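 further: 0% = median of the neutral control wells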
# FN deposit inh = fibronectin deposition inhibition; AH1F fibroblasts, Alexa488-fibronectin deposition fluorescence, overnight; inhibition, % at 12.6 µM; actives 0.086% (n = 350,000); AID 743247;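 active means mean inhibition across replicates of 30% or more, regardless of how many single replicates reach that level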;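 further: positive control wells lacked labelled fibronectin entirely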
#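 Material – AH1F fibroblast monolayer, labelled fibronectin deposition · Reagent – labelled fibronectin 24 nM · Timing – 1 h adhesion, overnight exposure · Measured by – fluorescence at 485 nm excitation, 525 nm emission · Read-out – inhibition of fibronectin deposition signal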
# SR-BI uptake up = activators of SR-BI mediated HDL lipid uptake; actives 0.096% (n = 320,000); activation, % at 12.5 µM; CHO ldlA[mSR-BI] cells, DiI-HDL uptake fluorescence, 3 h; 100 = double the neutral-control signal;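 active means mean replicate activation of at least 60% and every replicate at or above 60%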;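 further: 0% = median plate neutral-control signal and 100% = twice that signal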
#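 Material: SR-BI-overexpressing, LDLR-lacking CHO cells | Dosing: Single compound concentration, delivered by pin transfer | Probe or stimulus: Labelled HDL, 10 µg/mL | Signal: Bottom-read cell fluorescence after medium removal, ex 550/em 595 nm | Schedule: 3 h, 37 °C | Evaluation: HDL uptake via cellular fluorescence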
# Efflux pump inh = antifungal efflux pump inhibition, Nile Red retention; S. cerevisiae Candida pump triplex; inhibition, % at 10 µM; actives 0.44% (n = 330,000); AID 485275;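 active means plate passing quality check with inhibition over a set limit, or well fluorescence over plate mean plus 4 SD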;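 further: Nile Red retained in pooled yeast measured as flow cytometry median fluorescence; 0% = buffer negative control and 100% = Enniatin B positive control; higher means more Nile Red kept so more efflux inhibition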
# * marks the source's active call; other numbers are inactive results; / = not tested or not shown; + = active, no number.
SMILES,SR-BI DiI inh,CaV13 ICDI inh,FN deposit inh,SR-BI uptake up,Efflux pump inh
CN(CCOc1ccc(Cl)cc1)CC(O)c1ccccc1 (configuration not stated),-19,-3,3,19,3
CC(=O)Oc1ccc(C(=O)Nc2ccccc2NC(=O)c2ccc(OC(C)=O)cc2)cc1,59,-18,-3,-59,0
CCCN1C[C@H](C)[C@H](OC)CN(C)C(=O)c2cc(NC(=O)c3cccc(OC)c3)ccc2OC[C@H]1C,/,/,-1,/,/
CCOc1ccc(-c2csc(NC(=O)c3cccc(N4C(=O)CCC4=O)c3)n2)cc1,90*,-9,-3,-90,0
CC(C)NC(=O)NCC[C@@H]1CC[C@@H](NC(=O)CCN2CCCCC2)[C@H](CO)O1,/,/,2,/,/
Cc1ccc([N+](=O)[O-])cc1NC(=O)CN(C(=O)c1ccccc1Cl)C1CCCCC1,15,-3,32*,-15,0
Cc1ccc(NC(=O)c2cccc(C(=O)Nc3ccc(C)c(C)c3)n2)cc1C,75*,-2,-1,-75,0
CSc1ccccc1NC(=O)CN(Cc1ccccc1)S(C)(=O)=O,75*,/,2,-75,0
COc1cccc(C#Cc2ccc([C@H]3[C@H](CO)N4C(=O)CN(C(=O)Cc5cccnc5)C[C@@H]34)cc2)c1,/,/,-1,/,/
C[C@H]1CN([C@@H](C)CO)S(=O)(=O)c2ccc(C3=CCCC3)cc2O[C@@H]1CN(C)Cc1cccnc1,/,/,7,/,/
COCC(=O)Nc1ccc2c(c1)C(=O)N(C)[C@@H]1CC[C@@H](CC(=O)NCc3ccccc3Cl)O[C@H]1CO2,/,/,38*,/,/
Oc1ccc(C[C@H]2CNC(=S)N2CC2CCCN2C[C@H](Cc2ccc(O)cc2)N2C[C@H](Cc3ccc(O)cc3)N(CC3CCCCCC3)C2=S)cc1 (some centres not stated),-186,-7,/,186*,/
CCC(=O)Nc1ccc2c(c1)OC[C@@H](C)N(Cc1nccs1)C[C@@H](C)[C@H](OC)CN(C)C2=O,/,/,0,/,/
COc1ccc(OC)c(NC(=O)c2nc(S(=O)(=O)Cc3ccccc3)ncc2Cl)c1,-13,-2,56*,13,0
CCOC(=O)c1sc(NC(=O)c2c(C)nn(Cc3ccccc3)c2C)cc1C,82*,-3,-2,-82,0
CN=c1scc(-c2ccc(F)cc2)n1/N=C/c1ccc(O)c(O)c1,78*,-4,-2,-78,/
C/C(=N\NC(=S)Nc1cc(S(=O)(=O)N2CCOCC2)ccc1Cl)c1ccc(N2CCOCC2)cc1,102*,-4,1,-102,0
O=C(C[C@@H]1CC[C@H]2[C@@H](COC[C@@H](O)CN2Cc2ccccc2)O1)N[C@H]1CCN(Cc2ccccc2)C1,/,/,-2,/,/
COc1ccc(Nc2nc(-c3ccncc3)nc3ccccc23)cc1,80*,-4,-11,-80,0
COc1ccc(OC)c2c1sc(=NC(=O)c1cccc(N3C(=O)CCC3=O)c1)n2C,77*,-7,11,-77,0
Cc1ccc(C(C(=O)NC(C)(C)C)N(Cc2cccs2)C(=O)c2csnn2)cc1 (configuration not stated),-19,-8,/,19,0
COc1ccc(-c2nc(NC(=O)c3ccco3)sc2C)cc1,/,-16,2,/,/
C#CCSc1nnc(-c2sc(-c3ccccc3)nc2C)n1C,74*,-4,-10,-74,0
CC(=O)OCCn1c(C)[n+](CCOC(C)=O)c2cc(Cl)c(Cl)cc21,-4,8,-4,4,-1
O=C(CN1CCCc2ccccc21)N/N=C/c1ccccc1,5,-3,0,-5,0
Cc1ccc(CN2C(=O)C(C)Oc3ccc(C)cc32)cc1 (configuration not stated),/,-5,6,/,/
CC(C)C#Cc1ccc2c(c1)O[C@H](CN(C)C(=O)C1CCC1)[C@@H](C)CN([C@H](C)CO)S2(=O)=O,/,/,1,/,/
COc1ccc(-c2sc3cc4c(cc3c2-c2ccc(OCCN3CCOCC3)cc2)OCO4)cc1,12,-6,0,-12,0
N#Cc1ccccc1Cn1cc(/C=N/Nc2ccc([N+](=O)[O-])cn2)c2ccccc21,96*,-8,-12,-96,0

# Screening data (PubChem)
